Source: ChEMBL document CHEMBL2321751, “Optimization of chloronitrobenzamides (CNBs) as therapeutic leads for human African trypanosomiasis (HAT)” (J Med Chem, 2013)
pEC50: −log10 of the molar value. Values after ≈ are worked out from the molar mass of the structure shown.

Experiments:
[1] = tested on: Trypanosoma brucei brucei; assay: Antitrypanosomal activity against blood stream stage of Trypanosoma brucei brucei after 48 hrs by Cell Titre Glo assay; format: functional, organism-based
Procedure, shortened: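 Culture-adapted parasites were grown in HMI-9 with 10% heat-inactivated FBS, 10% Serum Plus and penicillin/streptomycin to 1 × 10⁶ cells/mL, then diluted to 1 × 10⁴ cells/mL. DMSO dilution series were pin-transferred and plates held 48 h at 37 °C in 5% CO2. After 30 min at room temperature, CellTiter-Glo was added and luminescence read after 8 min.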

[2] = tested on: Trypanosoma brucei gambiense; assay: Antitrypanosomal activity against Trypanosoma brucei gambiense KO48 after 70 hrs by Alamar Blue assay; format: functional, organism-based; conditions: KO48, 70 h
Procedure, shortened: (§1)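 T. b. gambiense strains were grown in HMI-9 with 15% heat-inactivated FBS and 5% human serum. 10000 trypanosomes per well were seeded into serial drug dilutions and held 70 h at 37 °C in humidified 5% CO2. Resazurin was then added for a further 4–6 h, and fluorescence was read (ex 536/em 588 nm). IC50 was taken by linear regression from sigmoidal dose-inhibition curves.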

[3] = tested on: Trypanosoma brucei rhodesiense; assay: Antitrypanosomal activity against bloodstream forms of wild type Trypanosoma brucei rhodesiense STIB900 after 70 hrs by Alamar Blue assay; format: functional, organism-based; conditions: STIB900, 70 h
Procedure, shortened: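 T. b. rhodesiense STIB 900 was cultured in MEM with Earle's salts and Baltz supplements (0.2 mM 2-mercaptoethanol, 1 mM Na-pyruvate, 0.5 mM hypoxanthine, 15% heat-inactivated horse serum). 2000 bloodstream forms per well were exposed to serial drug dilutions for 70 h at 37 °C in humidified 5% CO2. Resazurin followed for 2–4 h, read by fluorescence (ex 536/em 588 nm). IC50 came from sigmoidal curves by linear regression.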

[4] = tested on: Trypanosoma brucei gambiense; assay: Antitrypanosomal activity against Trypanosoma brucei gambiense DAL 898R after 70 hrs by Alamar Blue assay; format: functional, organism-based; procedure, shortened: as §1
[5] = tested on: Trypanosoma brucei gambiense; assay: Antitrypanosomal activity against Trypanosoma brucei gambiense STIB930 after 70 hrs by Alamar Blue assay; format: functional, organism-based; conditions: STIB930, 70 h; procedure, shortened: as §1
[6] = tested on: Trypanosoma brucei brucei; assay: Antitrypanosomal activity against Trypanosoma brucei brucei 221 after 48 hrs by Cell Titre Glo assay; format: functional, organism-based; conditions: Trypanosoma brucei, 221, 48 h
Procedure, shortened: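 Bloodstream-form parasites grown in HMI-9 with 10% heat-inactivated FBS, 10% Serum Plus and penicillin/streptomycin at 37 °C, 5% CO₂, to 1 × 10⁶ cells/mL. Diluted to 1 × 10⁴ cells/mL, then dosed with a DMSO dilution series by pin transfer. Incubated 48 h at 37 °C, 5% CO₂. Viability read by CellTiter-Glo luminescence. EC₅₀ from a variable-slope sigmoidal fit. Mean of six replicates, errors as 95% CI.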

[7] = Permeability of the compound at pH 7.4 by PAMPA; format: ADME; conditions: PAMPA, read-out: permeability
Procedure, shortened: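 Compound (10 mM DMSO stock) was diluted in system solution buffer pH 7.4 and placed in the donor chamber of a PAMPA sandwich whose membrane was coated with GIT lipid. Acceptor buffer filled the acceptor chamber, and the assembly was stirred for 30 min. Donor and acceptor UV spectra (250–500 nm) were compared with a reference to give the permeability coefficient. Run in triplicate.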

HEK293 = assay: Cytotoxicity against HEK293 cells after 72 hrs by Cell Titre Glo assay; format: cell-based; conditions: Homo sapiens, HEK293, 72 h
Procedure, shortened: (§2)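 Human cells grown to 80% confluence were plated in 384-well format and received compound dilutions by pin tool. After 72 h at 37 °C in 5% CO2, viability was measured by CellTiter-Glo luminescence.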

HepG2 = assay: Cytotoxicity against human HepG2 cells after 72 hrs by Cell Titre Glo assay; format: cell-based; conditions: HepG2, 72 h; procedure, shortened: as §2
Raji = assay: Cytotoxicity against human Raji cells after 72 hrs by Cell Titre Glo assay; format: cell-based; procedure, shortened: as §2
BJ = assay: Cytotoxicity against human BJ cells after 72 hrs by Cell Titre Glo assay; format: cell-based; procedure, shortened: as §2
[8] = Kinetic solubility of the compound in PBS buffer at pH 7.4 after 18 hrs by UV spectrophotometric analysis; format: physicochemical; conditions: for solubility kinetic at 18 h: PBS buffer, pH 7.4, read-out: Kinetic_solubility
Procedure, shortened: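 Compound from a 10 mM stock was added to PBS pH 7.4 and left 18 h at room temperature. The suspension was filtered, and the filtrate was mixed 1:1 with 1-propanol. Solubility was derived from UV spectrum AUC (250–500 nm) relative to a 1-propanol/PBS reference. Run in triplicate.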

O=C(Nc1cccc(Br)c1)c1cc([N+](=O)[O-])ccc1Cl
pEC50 [1]: 5.74

Cc1ccc2nc(NC(=O)c3cc([N+](=O)[O-])ccc3Cl)[nH]c2c1
pEC50 [1]: < 4.48

O=C(Nc1nc(-c2ccc(F)cc2)cs1)c1cc([N+](=O)[O-])ccc1Cl
pEC50 [1]: 6.43

O=C(Nc1ccc(F)c(Cl)c1)c1cc([N+](=O)[O-])ccc1Cl
pEC50 [1]: 6.02

Nc1nc(N)nc(Nc2ccc([As]3SCC(CO)S3)cc2)n1 (stereo unspecified) [MELARSOPROL]
pEC50 [2]: 7.85 | pEC50 [3]: 8.14 | pEC50 [4]: 7.92 | pEC50 [5]: 8.17

O=C(Nc1ccc2oc(-c3ccccc3Cl)nc2c1)c1cc([N+](=O)[O-])ccc1Cl
pEC50 [1]: 5.55

O=C(Nc1nc(-c2ccc(F)cc2F)cs1)c1cc([N+](=O)[O-])ccc1Cl
pEC50 [1]: 6.40

O=C(Nc1ccc(-c2nc3ccccc3o2)cc1)c1cc([N+](=O)[O-])ccc1Cl
pEC50 [1]: 5.21

O=C(Nc1cccc(C(F)(F)F)c1)c1cc([N+](=O)[O-])ccc1Cl
pEC50 [1]: 6.02

Cc1ccc(-c2csc(NC(=O)c3cc([N+](=O)[O-])ccc3Cl)n2)cc1
pEC50 [1]: 5.92

O=C(Nc1nc2ccccc2s1)c1cc([N+](=O)[O-])ccc1Cl
pEC50 [1]: 5.80

N=C(N)c1ccc(OCCCCCOc2ccc(C(=N)N)cc2)cc1 [PENTAMIDINE]
pEC50 [2]: 7.29 | pEC50 [3]: 9.22 | pEC50 [4]: 9.05 | pEC50 [5]: 9.15 | pEC50 [6]: 7.92

O=C(Nc1ccc(-c2nc3ccccc3[nH]2)cc1)c1cc([N+](=O)[O-])ccc1Cl
pEC50 [1]: 5.39

O=C(Nc1ccc2oc(-c3ccccc3)nc2c1)c1cc([N+](=O)[O-])ccc1Cl
pEC50 [1]: 5.21

COc1ccc(OC)c(-c2csc(NC(=O)c3cc([N+](=O)[O-])ccc3Cl)n2)c1
pEC50 [1]: 5.68

COc1cccc2sc(NC(=O)c3cc([N+](=O)[O-])ccc3Cl)nc12
pEC50 [1]: 6.30

O=C(Nc1ccc2oc(-c3ccccc3Br)nc2c1)c1cc([N+](=O)[O-])ccc1Cl
pEC50 [1]: 5.38

Cc1ccc(-c2nc3cc(Cl)ccc3o2)cc1NC(=O)c1cc([N+](=O)[O-])ccc1Cl
pEC50 [1]: < 4.48

Cc1sc(NC(=O)c2cc([N+](=O)[O-])ccc2Cl)nc1-c1ccccc1
pEC50 [1]: 6.27

O=C(Nc1ccc([N+](=O)[O-])cc1)c1cc([N+](=O)[O-])ccc1Cl
pEC50 [1]: 5.74

COc1ccc(-c2nc3ccccc3s2)cc1NC(=O)c1cc([N+](=O)[O-])c(N2CCN(C)CC2)cc1Cl
pEC50 [3]: 6.77 | Papp [7]: 676 ×10⁻⁶ cm/s | pEC50 (HEK293): < 4.60 | pEC50 (HepG2): < 4.60 | pEC50 (Raji): < 4.60 | pEC50 [5]: 7.14 | pEC50 (BJ): < 4.60 | pEC50 [6]: 6.85 | solubility kinetic at 18 h [8]: 0.5 µM (≈ 0.269 µg/mL)

O=C(Nc1cc(C(F)(F)F)ccc1Cl)c1cc([N+](=O)[O-])ccc1Cl
pEC50 [1]: 6.28

O=C(Nc1cc(-c2nc3ccccc3s2)ccc1F)c1cc([N+](=O)[O-])ccc1Cl
pEC50 [3]: 6.64 | Papp [7]: 191 ×10⁻⁶ cm/s | pEC50 (HEK293): < 4.60 | pEC50 (HepG2): < 4.60 | pEC50 (Raji): < 4.60 | pEC50 [5]: 6.70 | pEC50 (BJ): < 4.60 | pEC50 [6]: 6.80 | Kinetic_solubility ([8]; buffer, pH 7.4, 18 h, BLD = below limit of detection): BLD

O=C(Nc1ccc(F)c(-c2nc3ccccc3s2)c1)c1cc([N+](=O)[O-])ccc1Cl
pEC50 [3]: 7.16 | Papp [7]: 17 ×10⁻⁶ cm/s | pEC50 (HEK293): < 4.60 | pEC50 (HepG2): < 4.60 | pEC50 (Raji): < 4.60 | pEC50 [5]: 7.20 | pEC50 (BJ): < 4.60 | pEC50 [6]: 6.60 | solubility kinetic at 18 h [8]: 0.49 µM (≈ 0.21 µg/mL)

COc1ccc2nc(NC(=O)c3cc([N+](=O)[O-])ccc3Cl)sc2c1
pEC50 [1]: 6.01

O=C(Nc1ccc2oc(-c3ccccc3F)nc2c1)c1cc([N+](=O)[O-])ccc1Cl
pEC50 [1]: 5.31

COc1cc(Cl)c(C(=O)Nc2cccc(-c3nc4ccccc4s3)c2)cc1[N+](=O)[O-]
Papp [7]: 12 ×10⁻⁶ cm/s | pEC50 (HEK293): < 4.60 | pEC50 (HepG2): < 4.60 | pEC50 (Raji): < 4.60 | pEC50 (BJ): < 4.60 | pEC50 [6]: 6.48 | solubility kinetic at 18 h [8]: 0.01 µM (≈ 0.0044 µg/mL)

Cc1ccc2nc(NC(=O)c3cc([N+](=O)[O-])ccc3Cl)sc2c1
pEC50 [1]: 5.96

O=C(Nc1cccc(-c2nc3ncccc3o2)c1)c1cc([N+](=O)[O-])ccc1Cl
pEC50 [1]: 5.51
